The subject of test [1] is Vaccinia virus. The experiment in a line: Degree of inhibition of virus-induced cytopathogenic effect and the degree of cytotoxicity produced by compound against vaccinia lederle CA virus. The format is functional, Orthopoxvirus vaccinia. The method, boiled down: (§1)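 Southern Research CPE inhibition test in Vero host cells. Confluent monolayers in 96-well plates received drug (minimum seven concentrations, cytotoxic to noncytotoxic) plus virus at 32 CCID50 per 0.1 mL, in triplicate, with cell, virus and drug-cytotoxicity controls. Incubated at 37 °C, 2% CO2. CPE scored microscopically at 3–4 days. VR = 0.1 × sum of CE-grade differences from virus control, halved for partially cytotoxic wells.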

The test system of test [2] is Vaccinia virus. Put plainly: Dose of compound required to inhibit the vaccinia lederle CA virus induced cytopathogenic effects. The format is functional. Particulars: Orthopoxvirus vaccinia; read-out: ID50 (the source's name). In short, it runs like this: as §1
For orientation: Cytopathic effects are the visible damage that an infection or toxin causes in cultured cells.

We go through one molecule from ChEMBL document CHEMBL1124192, “Cyclopentenylcytosine. A carbocyclic nucleoside with antitumor and antiviral properties” (J Med Chem, 1988).

Each structure is given as a SMILES string. Values after ≈ are worked out from the molar mass of the structure shown.

In the case of `Nc1ncnc2c1ncn2[C@@H]1O[C@H](CO)[C@@H](O)[C@@H]1O` [VIDARABINE], the Virus rating in the test on Vaccinia virus [1] is 3.1. Besides, the IC50 in the test with Vaccinia virus [2] came to 9.8 µg/mL (≈ 36.7 µM).
